Bioassay records deposited in PubChem by several laboratories.
FID counter – compounds displacing fluorescent DNA intercalator, primary screen, artefact control for HCV NS3 helicase inhibitor project, biochemical, FID fluorescence | hit rate 0.17% among 290,000 | DNA fluorescent intercalator displacement | inhibition, % at 7.9 µM; in the data active = inhibition above about 37%;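 note: higher means more ethidium bromide displaced from hairpin DNA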
Apaf1 inhib – inhibitors of human Apaf-1 apoptosome, primary screen, biochemical, DEVD-Rh110 fluorescence, uHTS | Apoptotic protease-activating factor 1 (Homo sapiens), O14727 | AID 489030, 2010 | reconstituted apoptosome caspase-3 activity | inhibition, % at 20 µM | hit rate 0.71% among 330,000; active = inhibition of at least 40% at 20 µM
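Material: biochemical Apaf-1 apoptosome reconstitution. Medium: Hepes buffer, pH 7.5. Also added: cytochrome c activation, bis-DEVD rhodamine 110 substrate. Timing: 30 min compound preincubation, 50 min activation, room temperature. Measured by: rhodamine 110 fluorescence at Ex 480/Em 540 nm.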
TMEM16A act – TMEM16A chloride channel activators or potentiators, primary screen, cell-based, HTS; Anoctamin-1 (Mus musculus), Q8BHY3; HEK293 TMEM16A/YFP-H148Q/I152L, iodide quench fluorescence; active compounds read low; B-score at 10 µM; hit rate 0.3% among 340,000; AID 623877, 2012;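 active = fluorescence-ratio B-score plate-corrected deviation score at least 3 library SD below zero, with starting fluorescence score within 5 deviations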;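 note: channel opened by trigger with iodide after compound preincubation; score built on the fluorescence ratio of max minus min over baseline; more negative score means more quench and so TMEM16A activation or potentiation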
UBC13 polyUb – UBC13 polyubiquitin chain formation inhibitors, primary screen, biochemical, TR-FRET, uHTS. hit rate 0.47% among 330,000. AID 485273, 2010. inhibition, % at 20 µM. Ubiquitin-conjugating enzyme E2 N (Homo sapiens), P61088; in the data active = inhibition above about 45%, passing the limit was not always enough
Target sequence (P61088 whole entry, looked up): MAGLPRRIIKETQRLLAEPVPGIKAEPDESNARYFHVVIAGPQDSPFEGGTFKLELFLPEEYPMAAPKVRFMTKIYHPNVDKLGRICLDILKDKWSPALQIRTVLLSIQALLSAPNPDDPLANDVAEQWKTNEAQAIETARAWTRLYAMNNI
TMEM16A inh – TMEM16A chloride channel inhibitors, primary screen, cell-based, HTS; AID 588511, 2011; hit rate 1.2% among 310,000; normalized B-score (activity score, 25-100; higher = stronger inhibition) at 10 µM; HEK293 TMEM16A/YFP iodide influx fluorescence, ionomycin;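 active = ratio plate-corrected score three or more library SD toward inhibition, starting fluorescence score within five deviations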;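 note: score derived from kinetic fluorescence span divided by baseline fluorescence per well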
Casp3 UBC13 ctr – CASP3 inhibitor validation, counterassay for project on UBE2N polyubiquitination blockers, biochemical, one dose; shares compounds with UBC13 polyUb; Recombinant caspase-3, Caspase-Glo 3/7 luminescence, 60 min; inhibition, % at 20 µM; hit rate 4% among 1,400;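 active = mean inhibition across replicates above about 26%, limit read from the data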
Target sequence (P42574 whole entry, looked up): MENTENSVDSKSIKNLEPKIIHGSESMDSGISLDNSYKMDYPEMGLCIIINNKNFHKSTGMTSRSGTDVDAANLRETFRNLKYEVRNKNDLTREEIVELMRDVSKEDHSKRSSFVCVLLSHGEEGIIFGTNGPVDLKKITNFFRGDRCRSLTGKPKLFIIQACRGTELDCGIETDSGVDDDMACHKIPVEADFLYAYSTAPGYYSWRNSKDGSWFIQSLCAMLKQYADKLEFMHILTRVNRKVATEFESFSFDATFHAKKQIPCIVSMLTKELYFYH
UBC13 conf – UBC13 polyubiquitination inhibitors, single-point retest, confirmation, biochemical, TR-FRET, single concentration | shares compounds with UBC13 polyUb | inhibition, % at 10 µM | hit rate 68% among 1,400; in the data active = inhibition above about 45%
Apaf-1 inh conf2 – Apaf-1 inhibitors, single-dose retest, confirmation, biochemical, fluorescence, DEVD-Rh110, 20 µM. shares compounds with Apaf1 inhib. AID 504614, 2011. hit rate 25% among 1,800. inhibition, % at 20 µM. reconstituted apoptosome, caspase-3 DEVD-Rh110 fluorescence;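 active = mean inhibition of at least 40% at 20 µM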
Rh110 interf inh – Rh110 fluorescence interference by putative Apaf-1 inhibitors, confirmation, artefact control for Apaf-1 inhibitor project, biochemical, 20 µM | activation (fluorescence interference), % at 20 µM | shares compounds with Apaf1 inhib | 1,800 tested, under 10 active | quenched caspase reaction;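 active = signal rise of 40% or more at 20 µM, treated as a fluorescence artifact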
Fluor interf inh – fluorescence interference of Apaf-1 inhibitor hits, dose response, artefact control for Apaf-1 inhibitor project. 460 tested, under 10 active. IC50, µM. shares compounds with Apaf1 inhib. AID 588538, 2011. fluorescence interference counterscreen, Apaf-1 assay format; call rule not given here
A number is an active result; n = inactive; x = no result shown. Shown are actives, neighbours in structure and some others; about 2.4% of the full set was active somewhere.

SMILES	FID counter	Apaf1 inhib	TMEM16A act	UBC13 polyUb	TMEM16A inh	Casp3 UBC13 ctr	UBC13 conf	others
CCC(C)/C=C(C)/C=C/C1=CC2=C(Cl)C(=O)C(C)(OC(C)=O)C(=O)C2=CO1 (centres undefined)	n	n	n	n	100	x	x
CC1CCN(S(=O)(=O)c2ccc(NN=C(C#N)C#N)cc2)CC1	n	n	x	n	100	x	x
O=c1[nH]c(O)c(/C=C2/C=CC(c3cc(Cl)ccc3Cl)=N2)c(=O)[nH]1	n	n	n	n	n	x	x
Cc1cc(OC(C)C(=O)NCc2ccncc2)c2c3c(c(=O)oc2c1)CCCC3 (centres undefined)	n	n	n	n	n	x	x
NC(N)=N/N=C/c1ccc(N(c2ccccc2)c2ccccc2)cc1	n	61	n	107	n	n	119	Apaf-1 inh conf2=43;Rh110 interf inh=n;Fluor interf inh=n
CN=C1CN(O)C(c2ccccc2)c2cc(Cl)ccc2N1 (centres undefined)	x	x	n	x	x	x	x
CN1CCN(c2ccc3c(c2)S(=O)(=O)c2ccccc2C3=O)CC1	x	n	n	n	n	x	x
Cc1ccc(Cn2nc(C(=O)Nc3ccc(Br)cc3)cc2C)cc1	n	n	n	n	n	x	x
O=C1C(=O)c2cccc3cccc1c23	n	n	n	n	n	x	x
Clc1ccc(C(c2ccc(Cl)cc2)n2cc[n+](CC(OCc3ccc(Cl)cc3Cl)c3ccc(Cl)cc3Cl)c2)cc1 (centres undefined)	x	89	n	104	n	n	106	Apaf-1 inh conf2=79;Rh110 interf inh=n;Fluor interf inh=n
S=C(NCCc1ccccc1)NCCc1cnc[nH]1	n	n	n	n	n	x	x
CC(C)C[C@H]1C(=O)N2CCC[C@H]2[C@]2(O)O[C@](NC(=O)[C@@H]3C=C4c5cccc6[nH]cc(c56)C[C@H]4N(C)C3)(C(C)C)C(=O)N12	x	91	n	n	n	x	x
CO[C@H]1C=C2CCN(C)[C@H]2C2c3cc4c(cc3C(=O)O[C@@H]21)OCO4 (some centres undefined)	x	n	n	n	n	x	x
CNCC(O)c1cccc(OC(=O)c2ccccc2C)c1 (centres undefined)	n	n	n	n	n	x	x
COC(=O)c1c(N)n(Cc2ccc(OC)cc2)c2nc3ccccc3nc12	n	n	n	n	n	x	x
Cc1ccc(C(=O)N[C@@H](C)CN2C3=NC[C@H](Cc4ccccc4)N3C[C@H]2Cc2ccc(O)cc2)cc1Br	x	n	x	65	n	n	65
Cc1ccc(-c2cc(-c3ccccc3)cc(-c3ccccc3)[n+]2-c2ccc(C(=O)O)cc2)cc1	x	n	n	n	n	x	x
CCCCCCCSc1cc(OC)c(CCN(C)C)cc1OC	n	56	n	50	n	n	56	Apaf-1 inh conf2=n;Rh110 interf inh=n
O=C1C(=O)c2ccccc2-c2ccccc21	n	99	n	n	n	x	x	Apaf-1 inh conf2=99;Rh110 interf inh=n;Fluor interf inh=n
CC(C)CNC(=O)c1c(N)n(Cc2ccc3c(c2)OCO3)c2nc3ccccc3nc12	n	96	n	n	n	x	x	Apaf-1 inh conf2=n;Rh110 interf inh=n
CC1CN=C(Nc2ccc(F)cc2)S1 (centres undefined)	n	n	-4.6	n	n	x	x
CCC(CO)NC(=O)C1C=C2c3cccc4[nH]cc(c34)CC2N(C)C1 (centres undefined)	n	n	n	n	n	x	x
